Blank lines part the entries; values can stand above or below the molecule they belong to.
Legend:
[1] = test system: U-251; assay: Cytotoxicity against human U251MG cells assessed as reduction in cell survival measured after 72 hrs by MTT assay; format: functional, cell-based
Outline: (§1)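 MTT viability on 2D cultures, U87-MG in DMEM and U251-MG in EMEM with […], both with 10% FBS and Pen Strep. 5000 cells seeded, then 72 h exposure to 500, 250, 100, 50, 25, 10 and 5 μM (DMSO at most […]). MTT 0.5 mg/mL for 1 h, formazan in DMSO read at 550 nm. Survival as % of control. IC50 determined graphically. At least triplicate.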

[2] = Drug homolysis in H2O/MeOH buffered with HEPES/NaCl at pH 7.4 assessed as rate constant by measuring nitroxide level in presence of alkyl radical scavenger TEMPOR by 31P[1H]-NMR analysis
[3] = Drug homolysis in H2O/MeOH buffered with HEPES/NaCl at pH 7.4 assessed as activation energy in presence of alkyl radical scavenger TEMPOR by 31P[1H]-NMR analysis
[4] = test system: U-87 MG; assay: Cytotoxicity against human U87MG cells assessed as reduction in cell survival measured after 72 hrs by MTT assay; format: functional, cell-based; conditions: for Activity: U-87MG ATCC; outline: as §1
[5] = Drug homolysis in H2O/MeOH buffered with Na2CO3/NaHCO3 at pH 10.3 assessed as rate constant by measuring nitroxide level in presence of alkyl radical scavenger TEMPOR by 31P[1H]-NMR analysis
[6] = Drug homolysis in H2O/MeOH buffered with Na2CO3/NaHCO3 at pH 10.3 assessed as activation energy in presence of alkyl radical scavenger TEMPOR by 31P[1H]-NMR analysis
[7] = Drug homolysis in H2O/MeOH buffered with HCl/KCl at pH 2.2 assessed as rate constant by measuring nitroxide level in presence of alkyl radical scavenger TEMPOR by 31P[1H]-NMR analysis
[8] = Drug homolysis in H2O/MeOH buffered with HCl/KCl at pH 2.2 assessed as activation energy in presence of alkyl radical scavenger TEMPOR by 31P[1H]-NMR analysis
[9] = n-octanol/phosphate buffered saline partition coefficient, log D of the compound at pH 7.4 by shake-flask method; format: physicochemical
Outline: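 Shake-flask partition between pre-saturated n-octanol and PBS at pH 7.4. The aqueous phase was quantified by RP-HPLC on a 4.6 × 50 mm column, eluting with CH3CN/H2O (each with 0.1% TFA) from 10:90 to 100:0 over 10 min.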

[10] = Stability in H2O/MeOH buffered with HEPES/NaCl at pH 7.4 assessed as temperature; format: physicochemical; conditions: buffer
[11] = Half life in H2O/MeOH buffered with HEPES/NaCl at pH 7.4 in presence of alkyl radical scavenger TEMPOR by 31P[1H]-NMR analysis; format: physicochemical; conditions: for t1/2: buffer; for half-life: H2O/MeOH buffered with HEPES/NaCl
[12] = Dissociation constant, pKa of the compound in 1:1 v/v D2O/CD3OD by 1H-NMR spectrometric method; format: physicochemical
Outline: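 Samples in D2O/CD3OD (1:1 v/v) were adjusted with DCl/NaOD to a series of pH* values, read on a meter calibrated with non-deuterated standards, and 1H-NMR was recorded at 400 MHz. Imidazole proton chemical shifts were plotted against pH* and fitted sigmoidally. The pKa* was converted by pH = 0.929 pH* + 0.42.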

SMILES: CCOP(=O)(OCC)C(N(OC(C)c1cn(C)c[n+]1C)C(C)(C)C)C(C)(C)C (stereo in doubt; form 1) [listing 1 of 2 here]
- Activity [1]: Dose-dependent effect
- Kdiss [2]: 5.73 ×10⁻⁴ /s
- Ea [3]: 27.7 kcal/mol
- Activity [4]: Dose-dependent effect

SMILES: CCOP(=O)(OCC)C(N(OC(C)c1ncc[nH]1)C(C)(C)C)C(C)(C)C (stereo in doubt; form 1)
- Kdiss [5]: 1.97 ×10⁻⁴ /s
- Activity [1]: Dose-dependent effect
- Ea [6]: 29.2 kcal/mol
- Kdiss [2]: 2 ×10⁻⁴ /s
- Ea [3]: 28.4 kcal/mol
- Kdiss [7]: 7.47 ×10⁻⁴ /s
- Ea [8]: 26.7 kcal/mol
- Activity [4]: Dose-dependent effect

SMILES: CCOP(=O)(OCC)C(N(OC(C)c1ncc[nH]1)C(C)(C)C)C(C)(C)C (stereo in doubt; form 2)
- Kdiss [5]: 2.47 ×10⁻⁴ /s
- Activity [1]: Dose-dependent effect
- Ea [6]: 29.1 kcal/mol
- Kdiss [2]: 2.61 ×10⁻⁴ /s
- Ea [3]: 28.2 kcal/mol
- Kdiss [7]: 9.16 ×10⁻⁴ /s
- Ea [8]: 26.6 kcal/mol
- Activity [4]: Dose-dependent effect

SMILES: CCOP(=O)(OCC)C(N(OC(C)c1cn(C)cn1)C(C)(C)C)C(C)(C)C (stereo in doubt; form 1)
- Kdiss [5]: 4.89 ×10⁻⁵ /s
- Activity [1]: Dose-dependent effect
- Ea [6]: 30.2 kcal/mol
- Kdiss [2]: 8.58 ×10⁻⁵ /s
- Ea [3]: 29.8 kcal/mol
- Kdiss [7]: 7.84 ×10⁻⁴ /s
- Ea [8]: 28.3 kcal/mol
- Activity [4]: Dose-dependent effect

- logD ([9]; octanol/water): 0.5
- T [10]: 60 °C
- t1/2 [11]: 3.4 h
SMILES: CCOP(=O)(OCC)C(N(OC(C)c1n(C)cc[n+]1C)C(C)(C)C)C(C)(C)C (stereo in doubt; form 2) [listing 1 of 2 here]

SMILES: CCOP(=O)(OCC)C(N(OC(C)c1n(C)cc[n+]1C)C(C)(C)C)C(C)(C)C (stereo in doubt; form 2) [listing 2 of 2 here]
- Activity [1]: Dose-dependent effect
- Kdiss [2]: 1.1 ×10⁻³ /s
- Ea [3]: 26.4 kcal/mol
- Activity [4]: Dose-dependent effect

SMILES: CCOP(=O)(OCC)C(N(OC(C)c1cc[n+](C)cc1)C(C)(C)C)C(C)(C)C (configuration not stated)
- IC50 [4]: 250 µM
- half-life [11]: 0.75 h

SMILES: CCOP(=O)(OCC)C(N(OC(C)c1c[nH]cn1)C(C)(C)C)C(C)(C)C (stereo in doubt; form 2)
- Kdiss [5]: 4.07 ×10⁻⁵ /s
- Activity [1]: Dose-dependent effect
- Ea [6]: 29.5 kcal/mol
- Kdiss [2]: 1.95 ×10⁻⁴ /s
- Ea [3]: 29.2 kcal/mol
- Kdiss [7]: 2.8 ×10⁻⁴ /s
- Ea [8]: 29 kcal/mol
- Activity [4]: Dose-dependent effect

SMILES: Cn1nnc2c(C(N)=O)ncn2c1=O [TEMOZOLOMIDE]
- IC50 ([1]; U-251, 72 h): 455 µM

- pKa [12]: 5.81
SMILES: CCOP(=O)(OCC)C(N(OC(C)n1ccnc1)C(C)(C)C)C(C)(C)C (stereo in doubt; form 2)

- logD ([9]; n-octanol/phosphate buffered saline, read-out: logD): 0.8
- T [10]: 70 °C
- half-life [11]: 25 h
SMILES: CCOP(=O)(OCC)C(N(OC(C)c1cn(C)c[n+]1C)C(C)(C)C)C(C)(C)C (stereo in doubt; form 1) [listing 2 of 2 here]
- IC50 [4]: 25 to 380 µM

SMILES: CCOP(=O)(OCC)C(N(OC(C)c1ccncc1)C(C)(C)C)C(C)(C)C (configuration not stated)
- pKa ([12]; 1:1 v/v D2O/CD3OD, read-out: pKa): 4.7

- logD ([9]; octanol/water): 0.3
SMILES: CCOP(=O)(OCC)C(N(OC(C)n1cc[n+](C)c1)C(C)(C)C)C(C)(C)C (stereo in doubt; form 2)

SMILES: CCOP(=O)(OCC)C(N(OC(C)c1cn(C)c[n+]1C)C(C)(C)C)C(C)(C)C (stereo in doubt; form 2) [listing 1 of 2 here]
- Activity [1]: Dose-dependent effect
- Kdiss [2]: 1.61 ×10⁻³ /s
- Ea [3]: 27.7 kcal/mol
- Activity [4]: Dose-dependent effect

- logD ([9]; octanol/water): 0.4
- T [10]: 80 °C
- t1/2 [11]: 29 h
SMILES: CCOP(=O)(OCC)C(N(OC(C)c1cn(C)c[n+]1C)C(C)(C)C)C(C)(C)C (stereo in doubt; form 2) [listing 2 of 2 here]

SMILES: CCOP(=O)(OCC)C(N(OC(C)c1n(C)cc[n+]1C)C(C)(C)C)C(C)(C)C (stereo in doubt; form 1) [listing 1 of 2 here]
- Activity [1]: Dose-dependent effect
- Kdiss [2]: 1.27 ×10⁻³ /s
- Ea [3]: 27.1 kcal/mol
- Activity [4]: Dose-dependent effect

- logD ([9]; octanol/water): -0.1
- T [10]: 100 °C
- t1/2 [11]: 5 yr
SMILES: CCOP(=O)(OCC)C(N(OC(C)n1cc[n+](C)c1)C(C)(C)C)C(C)(C)C (stereo in doubt; form 1)
- IC50 [4]: 25 to 380 µM

- logD ([9]; octanol/water): -0.2
- T [10]: 70 °C
- t1/2 [11]: 10 h
SMILES: CCOP(=O)(OCC)C(N(OC(C)c1n(C)cc[n+]1C)C(C)(C)C)C(C)(C)C (stereo in doubt; form 1) [listing 2 of 2 here]
- IC50 [4]: 25 to 380 µM

From ChEMBL document CHEMBL4339209, “Chemical modifications of imidazole-containing alkoxyamines increase C-ON bond homolysis rate: Effects on their cytotoxic properties in glioblastoma cells” (Bioorg Med Chem, 2019)
